Assay results from ChEMBL document CHEMBL1154860, “Synthesis and investigation of inhibition effect of fluorinated sulfonamide derivatives on carbonic anhydrase” (Eur J Med Chem, 2010).
The source made the active and inactive calls. No cut-off for these calls is given here.

How the values were obtained:
[1] = Inhibition of bovine carbonic anhydrase assessed as conversion of 4-nitrophenyl acetate to 4-nitrophnolate after 5 mins; parameters: species or system Bos taurus
How it was run: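 Bovine CA at 2.9 × 10^-6 M (concentration set from A280) measured by initial rate of 4-nitrophenyl acetate hydrolysis, substrate in acetone/water over a range of concentrations. 4-Nitrophenolate formation followed at 348 nm, pH 8, with non-enzymatic hydrolysis subtracted. Inhibitors dissolved in distilled–deionized water. Triplicates at each substrate and inhibitor concentration; IC50 is the mean of 3 assays.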

[2] = Cytotoxicity in sheep RBC assessed as hemolysis at 0.125 to 1000 uM after 20 mins; assay type: cell-based, Ovis aries; details: erythrocyte
How it was run: (§1)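 Sheep erythrocytes were washed three times in PBS pH 7.4 just before the assay and used at a final 5% cell concentration in the same buffer. After incubation with compound, samples were centrifuged and supernatant absorbance was read at 405 nm. The 0% and 100% hemolysis references were erythrocyte stock in PBS and in distilled water, processed identically.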

[3] = Cytotoxicity in sheep RBC assessed as hemolysis at 1000 uM after 20 mins; assay type: cell-based, Ovis aries; details: erythrocyte; how it was run: as §1
[4] = target: Carbonic anhydrase 2 (Homo sapiens, UniProt P00918); experiment: Inhibition of human carbonic anhydrase 2 assessed as conversion of 4-nitrophenyl acetate to 4-nitrophnolate after 5 mins
[5] = Cytotoxicity in sheep RBC assessed as hemolysis at 62.5 uM after 20 mins; assay type: cell-based, Ovis aries; details: erythrocyte; how it was run: as §1
[6] = species on record: Bos taurus; experiment: Inhibition of bovine carbonic anhydrase assessed as conversion of 4-nitrophenyl acetate to 4-nitrophnolate at 0.27 to 2.07 uM after 5 mins
How it was run: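 Native bovine CA, concentration set from A280 (2.9 × 10^-6 M). Initial rate of 4-nitrophenyl acetate hydrolysis followed at 348 nm at pH 8. Substrate was 1.04 × 10^-3 to 1.875 × 10^-4 M, prepared in acetone/water, and inhibitors were dissolved in water. Non-enzymatic hydrolysis was subtracted, each point was run in triplicate, and values are means of 3 assays.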

[7] = Cytotoxicity in sheep RBC assessed as hemolysis at 31.25 uM after 20 mins; assay type: cell-based, Ovis aries; details: erythrocyte; how it was run: as §1

SMILES | IC50 [1] [µM] | other results
NS(=O)(=O)CCC(F)(F)C(F)(F)C(F)(F)C(F)(F)F | 2.09 | 
NS(=O)(=O)C(F)(F)C(F)(F)C(F)(F)C(F)(F)S(N)(=O)=O | 1.74 | 
NS(=O)(=O)C(F)(F)C(F)(F)C(F)(F)C(F)(F)C(F)(F)C(F)(F)C(F)(F)F | 1.72 | 
NS(=O)(=O)C(F)(F)C(F)(F)C(F)(F)C(F)(F)F [SODIUM PERFLUOROBUTANESULFONAMIDE] | 1.67 | 
CC(=O)Nc1nnc(S(N)(=O)=O)s1 [ACETAZOLAMIDE] | 1.35 | 
NS(=O)(=O)C(F)(F)C(F)(F)C(F)(F)C(F)(F)C(F)(F)C(F)(F)F | 1.47 | Activity [2]: Non-toxic; Activity [3]: Non-toxic
NS(=O)(=O)C(F)(F)F [TRIFLUOROMETHANESULFONAMIDE] | 1.5 | 
[NH-]S(=O)(=O)C(F)(F)C(F)(F)C(F)(F)C(F)(F)C(F)(F)C(F)(F)F.[Na+] [SODIUM PERFLUOROHEXANESULFONAMIDE] | 1.38 | IC50 [4]: 0.122 µM; Activity [3]: Non-toxic
NS(=O)(=O)C(F)(F)C(F)(F)C(F)(F)C(F)(F)C(F)(F)C(F)(F)C(F)(F)C(F)(F)F | 1.58 | Activity [5]: Toxic
CCCCCCS(N)(=O)=O |  | inhibition [6]: inactive
NS(=O)(=O)CCC(F)(F)C(F)(F)C(F)(F)C(F)(F)C(F)(F)C(F)(F)F | 1.9 | 
CCCCCCCCS(N)(=O)=O |  | inhibition [6]: inactive
[NH-]S(=O)(=O)C(F)(F)C(F)(F)C(F)(F)C(F)(F)C(F)(F)C(F)(F)C(F)(F)C(F)(F)F.[Na+] [SODIUM PERFLUOROOCTANESULFONAMIDE] | 1.79 | Activity [7]: Toxic
NS(=O)(=O)C(F)(F)C(F)(F)C(F)(F)C(F)(F)F | 1.49 | 
NS(=O)(=O)CCC(F)(F)C(F)(F)C(F)(F)C(F)(F)C(F)(F)C(F)(F)C(F)(F)C(F)(F)F | 1.66 | 
